Reference: publication PMC3611965 (Nuclear medicine and biology, 2012)
pIC50: −log10 of the molar value. Several values for one entry are separate records, joined by “and”; a condition that tells them apart may be missing. Equal entries are not always repeated.

Legend:
FAAH [1] = biological target: T1, FAAH (Mus musculus, UniProt O08914); test: in vitro competitive ABPP; format: biochemical
T1 sequence (O08914 1-579): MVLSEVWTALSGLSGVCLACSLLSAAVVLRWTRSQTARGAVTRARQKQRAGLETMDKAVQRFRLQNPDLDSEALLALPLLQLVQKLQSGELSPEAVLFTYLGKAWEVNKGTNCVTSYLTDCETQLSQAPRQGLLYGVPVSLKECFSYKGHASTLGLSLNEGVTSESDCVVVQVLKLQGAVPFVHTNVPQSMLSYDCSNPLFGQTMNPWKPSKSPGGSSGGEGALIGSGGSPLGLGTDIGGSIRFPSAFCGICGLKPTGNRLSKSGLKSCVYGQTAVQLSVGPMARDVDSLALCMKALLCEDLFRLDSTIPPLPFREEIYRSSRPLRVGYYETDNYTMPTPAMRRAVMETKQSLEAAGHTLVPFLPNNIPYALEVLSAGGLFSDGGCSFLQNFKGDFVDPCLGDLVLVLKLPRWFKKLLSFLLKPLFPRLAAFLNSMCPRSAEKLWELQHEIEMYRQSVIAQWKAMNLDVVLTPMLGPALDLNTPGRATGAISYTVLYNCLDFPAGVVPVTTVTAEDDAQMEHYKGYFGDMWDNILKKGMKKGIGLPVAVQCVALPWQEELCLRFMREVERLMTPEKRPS
Method in brief: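 Wild-type C57Bl/6J mouse brain membrane fractions (1 mg/mL total protein) were preincubated with varying test compound concentrations for 30 min at 37 °C. FP-Rh was then added (50 μM stock in DMSO) for another 30 min at 37 °C. Samples were quenched in SDS loading buffer and run on SDS-PAGE with in-gel fluorescence scanning. IC50 was calculated from band fluorescence.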

FAAH [2] = biological target: T1, FAAH; test: in vivo competitive ABPP of brains of treated mice; details: C57Bl/6 mice, 10 mg/kg i.p. or p.o., 1 h, gel-based ABPP
Method in brief: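 Wild-type C57Bl/6J mice got test compound or vehicle (18:1:1 PBS:Emulphor:ethanol) and were killed after 1 h. Half-brains were frozen in liquid N2, washed in cold PBS, dounce-homogenized and sonicated, then spun at 1000×g (10 min, 4 °C) and 145,000×g (45 min, 4 °C) into soluble and membrane fractions. These were diluted to 1 mg/mL and labelled with FP-Rh (30 min, 37 °C) for SDS-PAGE fluorescence profiling.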

[3] = MDCK passive permeability; format: in vitro ADME; details: dog
MDR1 = MDR1 (Homo sapiens, UniProt P08183); test: MDR1 efflux ratio; format: in vitro ADME; details: MDCK-MDR1
Sequence of MDR1 (P08183 whole entry, species assumed): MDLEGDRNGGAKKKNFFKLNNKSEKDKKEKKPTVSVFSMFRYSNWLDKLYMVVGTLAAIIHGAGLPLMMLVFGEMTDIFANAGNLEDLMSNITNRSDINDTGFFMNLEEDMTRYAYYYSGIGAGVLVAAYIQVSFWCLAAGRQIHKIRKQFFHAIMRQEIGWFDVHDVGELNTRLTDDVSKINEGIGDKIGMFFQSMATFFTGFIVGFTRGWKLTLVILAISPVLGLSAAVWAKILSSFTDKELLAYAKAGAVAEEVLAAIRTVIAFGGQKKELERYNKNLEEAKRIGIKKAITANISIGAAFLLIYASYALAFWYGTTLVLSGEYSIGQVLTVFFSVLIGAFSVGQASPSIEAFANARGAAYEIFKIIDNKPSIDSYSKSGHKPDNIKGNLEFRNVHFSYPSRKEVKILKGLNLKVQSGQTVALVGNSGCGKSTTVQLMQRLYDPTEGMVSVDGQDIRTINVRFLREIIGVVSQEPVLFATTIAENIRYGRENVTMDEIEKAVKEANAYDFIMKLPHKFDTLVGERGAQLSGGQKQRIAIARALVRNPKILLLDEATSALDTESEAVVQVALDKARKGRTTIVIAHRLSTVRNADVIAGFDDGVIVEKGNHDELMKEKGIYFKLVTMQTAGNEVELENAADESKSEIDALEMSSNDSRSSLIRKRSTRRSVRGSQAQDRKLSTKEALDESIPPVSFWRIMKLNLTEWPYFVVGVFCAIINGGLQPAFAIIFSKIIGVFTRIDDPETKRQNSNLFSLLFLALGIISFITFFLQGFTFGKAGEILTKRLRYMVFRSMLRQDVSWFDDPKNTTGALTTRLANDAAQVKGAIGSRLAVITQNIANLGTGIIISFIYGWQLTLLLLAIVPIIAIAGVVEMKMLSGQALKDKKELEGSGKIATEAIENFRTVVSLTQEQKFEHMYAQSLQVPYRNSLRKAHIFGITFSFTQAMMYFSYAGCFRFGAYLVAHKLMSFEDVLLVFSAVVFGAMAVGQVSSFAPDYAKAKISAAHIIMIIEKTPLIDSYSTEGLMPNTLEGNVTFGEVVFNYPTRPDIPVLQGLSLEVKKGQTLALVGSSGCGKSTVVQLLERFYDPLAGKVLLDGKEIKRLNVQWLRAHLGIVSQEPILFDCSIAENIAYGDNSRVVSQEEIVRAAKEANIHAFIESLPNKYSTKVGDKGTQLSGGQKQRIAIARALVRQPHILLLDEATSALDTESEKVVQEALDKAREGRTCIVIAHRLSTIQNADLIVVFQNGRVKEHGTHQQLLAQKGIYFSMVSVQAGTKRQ

log P7.4 measurement = format: physicochemical; details: n-octanol/DPBS pH 7.4; measured in quadruplicate
Method in brief: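 18F-labelled test compound (15–30 μCi) was partitioned between presaturated n-octanol and DPBS (0.1 M, pH 7.4) by vortexing 60 s and centrifuging at 4000 rpm for 2 min. The octanol phase was washed with fresh DPBS three times, then re-partitioned against fresh DPBS in four successive sets. Triplicate aliquots of each phase were gamma-counted. LogP7.4 = log[(octanol counts×20)/DPBS counts].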

FAAH [4] = biological target: T2, FAAH (Rattus norvegicus, UniProt P97612); test: brain biodistribution of [18F]PF-9811 in rats, baseline and blocked; format: in vivo; details: for SUV±standard deviation, Bone: N=2; for SUV±standard deviation, Blood / SUV±standard deviation, Brain stem / SUV±standard deviation, Cerebellum / SUV±standard deviation, Cortex / SUV±standard deviation, Hippocampus / SUV±standard deviation, Hypothalamus / SUV±standard deviation, Liver / SUV±standard deviation, Rest of brain / SUV±standard deviation, Striatum / SUV±standard deviation, Thalamus: N=4
T2 sequence (P97612 1-579): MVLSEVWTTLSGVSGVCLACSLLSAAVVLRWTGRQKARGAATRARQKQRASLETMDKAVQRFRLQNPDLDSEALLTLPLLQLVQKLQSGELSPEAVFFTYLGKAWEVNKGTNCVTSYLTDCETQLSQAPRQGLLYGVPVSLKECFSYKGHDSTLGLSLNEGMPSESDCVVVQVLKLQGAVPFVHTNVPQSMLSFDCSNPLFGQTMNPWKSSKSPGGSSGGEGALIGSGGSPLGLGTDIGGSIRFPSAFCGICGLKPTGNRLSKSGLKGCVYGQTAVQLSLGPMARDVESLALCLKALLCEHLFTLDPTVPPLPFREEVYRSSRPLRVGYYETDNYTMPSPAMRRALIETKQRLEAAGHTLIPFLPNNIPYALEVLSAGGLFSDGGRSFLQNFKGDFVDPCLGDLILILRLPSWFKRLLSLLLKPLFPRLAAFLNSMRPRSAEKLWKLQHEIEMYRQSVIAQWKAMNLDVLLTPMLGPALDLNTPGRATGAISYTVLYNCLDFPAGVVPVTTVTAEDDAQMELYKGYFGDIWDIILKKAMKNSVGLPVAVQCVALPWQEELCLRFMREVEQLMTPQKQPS

FAAH [5] = biological target: T2, FAAH; test: dynamic PET imaging in rats, baseline and blocked; format: in vivo
Method in brief: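 Male Sprague–Dawley rats (345±28 g) with jugular vein cannulas, held under ~2% isoflurane/O2 with respiration kept at 45–65 breaths/min and heat-lamp warming. The 18F-labelled test compound was given IV via tail vein (1.5462±0.4130 mCi) and brain scanned dynamically for 90 min in 16 frames. Blocked rats received an FAAH inhibitor 1 mg/kg p.o. 1 h before. Blood and plasma were sampled at 1–90 min. Images were atlas-registered for TACs and SUV.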

[6] = rats; ref [20],[21]; cited from earlier work
FAAH [7] = biological target: T2, FAAH; details: cited from earlier work
[8] = system: FAAH relative to other serine hydrolases; details: competitive ABPP; ref [20],[21]; cited from earlier work
[9] = 10 min, blocked: 4 1 mg/kg oral 1 h prior
[10] = 10 min post injection, baseline
[11] = 60 min, blocked: 4 1 mg/kg oral 1 h prior
[12] = 60 min post injection, baseline
[13] = 90 min, blocked: 4 1 mg/kg oral 1 h prior
[14] = 90 min, pretreatment with 4 1 mg/kg p.o.
[15] = 90 min post injection, baseline
[16] = biodistribution 90 min, baseline vs blocking

O=C(Nc1cccnn1)N1CCC(=Cc2cccc(Oc3ccc(OCCF)cn3)c2)CC1 [PF-9811, 4-(3-((5-(2-fluoroethoxy)pyridin-2-yl)oxy)benzylidene)-N-(pyridazin-3-yl)piperidine-1-carboxamide]
pIC50 (FAAH [1]): 7.80 | fold less potent than parent 4 (FAAH [1]; FAAH, competitive ABPP, mouse brain proteome): 5 fold | FAAH inhibition in brain in vivo (FAAH [2]): completely inhibited | off-targets among brain serine hydrolases in vivo (FAAH [2]): no detectable off-targets | Papp A→B [3]: 18.2 ×10⁻⁶ cm/s | efflux ratio (MDR1): 2.52

O=C(Nc1cccnn1)N1CCC(=Cc2cccc(Oc3ccc(OCC[18F])cn3)c2)CC1 [[^18F]PF-9811]
logP7.4 (log P7.4 measurement): 3.14±0.02 and 3.14 | SUV±standard deviation, Bone (FAAH [4]; [9]): 0.332±0.010 SUV | SUV±standard deviation, Blood (FAAH [4]; [9]): 1.031±0.069 SUV | SUV±standard deviation, Brain stem (FAAH [4]; [9]): 0.313±0.011 SUV | SUV±standard deviation, Cerebellum (FAAH [4]; [9]): 0.291±0.008 SUV | SUV±standard deviation, Cortex (FAAH [4]; [9]): 0.265±0.014 SUV | SUV±standard deviation, Hippocampus (FAAH [4]; [9]): 0.282±0.014 SUV | SUV±standard deviation, Hypothalamus (FAAH [4]; [9]): 0.351±0.024 SUV | SUV±standard deviation, Liver (FAAH [4]; [9]): 7.725±0.701 SUV | SUV±standard deviation, Rest of brain (FAAH [4]; [9]): 0.294±0.018 SUV | SUV±standard deviation, Striatum (FAAH [4]; [9]): 0.309±0.028 SUV | SUV±standard deviation, Thalamus (FAAH [4]; [9]): 0.304±0.020 SUV | SUV±standard deviation, Bone (FAAH [4]; [10]): 0.180±0.001 SUV | SUV±standard deviation, Blood (FAAH [4]; [10]): 0.224±0.070 SUV | SUV±standard deviation, Brain stem (FAAH [4]; [10]): 0.319±0.029 SUV | SUV±standard deviation, Cerebellum (FAAH [4]; [10]): 0.666±0.017 SUV | SUV±standard deviation, Cortex (FAAH [4]; [10]): 0.596±0.030 SUV | SUV±standard deviation, Hippocampus (FAAH [4]; [10]): 0.579±0.018 SUV | SUV±standard deviation, Hypothalamus (FAAH [4]; [10]): 0.410±0.027 SUV | SUV±standard deviation, Liver (FAAH [4]; [10]): 14.179±3.336 SUV | SUV±standard deviation, Rest of brain (FAAH [4]; [10]): 0.471±0.038 SUV | SUV±standard deviation, Striatum (FAAH [4]; [10]): 0.427±0.021 SUV | SUV±standard deviation, Thalamus (FAAH [4]; [10]): 0.382±0.051 SUV | SUV±standard deviation, Bone (FAAH [4]; [11]): 0.391±0.088 SUV | SUV±standard deviation, Blood (FAAH [4]; [11]): 0.747±0.191 SUV | SUV±standard deviation, Brain stem (FAAH [4]; [11]): 0.264± 0.076 SUV | SUV±standard deviation, Cerebellum (FAAH [4]; [11]): 0.248± 0.076 SUV | SUV±standard deviation, Cortex (FAAH [4]; [11]): 0.219±0.068 SUV | SUV±standard deviation, Hippocampus (FAAH [4]; [11]): 0.233±0.076 SUV | SUV±standard deviation, Hypothalamus (FAAH [4]; [11]): 0.260± 0.088 SUV | SUV±standard deviation, Liver (FAAH [4]; [11]): 4.488±1.343 SUV | SUV±standard deviation, Rest of brain (FAAH [4]; [11]): 0.239±0.071 SUV | SUV±standard deviation, Striatum (FAAH [4]; [11]): 0.255±0.082 SUV | SUV±standard deviation, Thalamus (FAAH [4]; [11]): 0.251±0.074 SUV | SUV±standard deviation, Bone (FAAH [4]; [12]): 0.133±0.058 SUV | SUV±standard deviation, Blood (FAAH [4]; [12]): 0.063±0.012 SUV | SUV±standard deviation, Brain stem (FAAH [4]; [12]): 0.331±0.041 SUV | SUV±standard deviation, Cerebellum (FAAH [4]; [12]): 0.751±0.094 SUV | SUV±standard deviation, Cortex (FAAH [4]; [12]): 0.674±0.109 SUV | SUV±standard deviation, Hippocampus (FAAH [4]; [12]): 0.673±0.118 SUV | SUV±standard deviation, Hypothalamus (FAAH [4]; [12]): 0.426± 0.045 SUV | SUV±standard deviation, Liver (FAAH [4]; [12]): 17.346±4.789 SUV | SUV±standard deviation, Rest of brain (FAAH [4]; [12]): 0.555±0.081 SUV | SUV±standard deviation, Striatum (FAAH [4]; [12]): 0.441±0.073 SUV | SUV±standard deviation, Thalamus (FAAH [4]; [12]): 0.374±0.045 SUV | SUV±standard deviation, Bone (FAAH [4]; [13]): 0.472±0.133 SUV | SUV±standard deviation, Blood (FAAH [4]; [13]): 0.703±0.117 SUV | SUV±standard deviation, Brain stem (FAAH [4]; [13]): 0.246± 0.050 SUV | SUV±standard deviation, Cerebellum (FAAH [4]; [13]): 0.249± 0.065 SUV | SUV±standard deviation, Cortex (FAAH [4]; [13]): 0.216±0.055 SUV | SUV±standard deviation, Hippocampus (FAAH [4]; [13]): 0.234±0.061 SUV | SUV±standard deviation, Hypothalamus (FAAH [4]; [13]): 0.257±0.079 SUV | SUV±standard deviation, Liver (FAAH [4]; [13]): 4.165±0.664 SUV | SUV±standard deviation, Rest of brain (FAAH [4]; [13]): 0.231±0.055 SUV | SUV±standard deviation, Striatum (FAAH [4]; [13]): 0.240±0.065 SUV | SUV±standard deviation, Thalamus (FAAH [4]; [13]): 0.238±0.058 SUV | increase in signal in the blood on blocking (FAAH [4]; [14]): 12 fold | reduction of signal in the liver on blocking (FAAH [4]; [14]): 74% | SUV±standard deviation, Bone (FAAH [4]; [15]): 0.159±0.001 SUV | SUV±standard deviation, Blood (FAAH [4]; [15]): 0.061±0.009 SUV | SUV±standard deviation, Brain stem (FAAH [4]; [15]): 0.391± 0.040 SUV | SUV±standard deviation, Cerebellum (FAAH [4]; [15]): 0.857±0.144 SUV | SUV±standard deviation, Cortex (FAAH [4]; [15]): 0.789±0.096 SUV | SUV±standard deviation, Hippocampus (FAAH [4]; [15]): 0.770±0.126 SUV | SUV±standard deviation, Hypothalamus (FAAH [4]; [15]): 0.545±0.126 SUV | SUV±standard deviation, Liver (FAAH [4]; [15]): 16.116±4.670 SUV | SUV±standard deviation, Rest of brain (FAAH [4]; [15]): 0.612±0.088 SUV | SUV±standard deviation, Striatum (FAAH [4]; [15]): 0.573±0.081 SUV | SUV±standard deviation, Thalamus (FAAH [4]; [15]): 0.544± 0.063 SUV | specific to non-specific binding ratio, cerebellum (FAAH [4]; [16]): 2.4 | specific to non-specific binding ratio, cortex (FAAH [4]; [16]): 2.6 | specific to non-specific binding ratio, hippocampus (FAAH [4]; [16]): 2.3 | uptake in rat brain (SUV) (FAAH [4]; biodistribution, 90 min, baseline): ~0.8 SUV | defluorination (as determined by bone uptake) (FAAH [4]; rats): minimal | decreased uptake in blocking experiments, hippocampus (FAAH [5]; PET, end of 90 min, 4 1 mg/kg p.o. 1 h prior): ~40% | PET uptake (SUV), hippocampus and cortex (FAAH [5]; baseline, 90 min): ~0.8 SUV

O=C(Nc1cccnn1)N1CCC(=Cc2cccc(Oc3ccc(C(F)(F)F)cn3)c2)CC1 [compound 4]
oral bioavailability [6]: 88% | FAAH inhibition at blocking dose (FAAH [7]; p.o. 1.0 mg/kg, ref [20]): fully inhibit | duration of sustained inhibition of brain FAAH activity, maximal elevations of brain AEA and efficacy in rat models of acute inflammatory pain (FAAH [7]; single oral administration 1 mg/kg, ref [15],[20]): at least 24 h | selectivity for FAAH relative to other serine hydrolases [8]: exquisite selectivity
